Measurements from different studies.
Compare with care: the assays were run in different laboratories.
Target: Serine/threonine-protein kinase 32B (STK32B, Homo sapiens, UniProt Q9NY57)

Compound	assay	conditions	measurement	value
Cc1sc(C(=O)NC2COC2)cc1-n1cc(NC(=O)Nc2c(F)cccc2Cl)cn1	enzyme activity, inhibitor	10 µM	remaining activity	89.8%
COc1ccc2c(c1)O[C@@H](c1ccc(OC)c(OC)c1)C[C@H]2NC(=O)C1(c2ccc3c(c2)OC(F)(F)O3)CC1	cell-free assay, competition with immobilised ligand	1 µM	remaining binding	100%
CN1CC(Oc2cnc(C#N)cc2-c2ccn3nc(NC(=O)C4CC4)cc3c2)C1	enzyme activity, inhibitor	1 µM	inhibition	-2%
COc1cc(Cl)c(C(=O)N[C@@H](CN[C@H]2CC[C@@H](N)CC2)Cc2ccc(C#N)cc2)cc1-c1ccc(CN[C@H](C)c2ccc(C)cc2)o1	enzyme activity, inhibitor	1 µM	remaining activity	102%
Nc1ncnc2occ(-c3ccc(NC(=O)Nc4cc(C(F)(F)F)ccc4F)cc3)c12	cell-free assay	20 µM	remaining signal	0.9%
CS(=O)(=O)c1cc(C2(NC(=O)c3cncc4c3cnn4-c3ccc(F)cc3)CC2)ccn1	cell-free assay, competition with immobilised ligand	1 µM	remaining binding	100%
CC(C)(O)[C@H]1CC[C@H](Nc2ccc3ncc(-c4cccc(C(F)(F)F)c4)n3n2)CC1	enzyme activity, inhibitor	1 µM	remaining activity	96.8%
O=C(Nc1cnn(-c2csc(C(=O)NC3COC3)c2)c1)Nc1ccccc1Cl	enzyme activity, inhibitor	5 µM	remaining activity	122%
Cc1ccc(C(=O)Nc2ccc(CN3CCN(C)CC3)c(C(F)(F)F)c2)cc1C#Cc1cnc2cccnn12	cell-free assay	23.5 nM	remaining signal	98%
